Source: ChEMBL document CHEMBL1126202, “Dual-action penems and carbapenems” (J Med Chem, 1992)

Tests used:
[1] = test system: Klebsiella pneumoniae; test: In vitro antibacterial activity against klebsiella pneumoniae A; format: functional
Procedure, shortened: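 Agar-dilution MIC on Mueller-Hinton agar. Serial 2-fold dilutions were made in water, giving final agar concentrations of 128 to 0.0156 μg/mL. Inoculum was an overnight broth culture diluted 100-fold, applied with a multipoint replicator.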

[2] = target: T1, Penicillin-binding protein 1 (Staphylococcus aureus (strain COL)) (UniProt F4NA86); test: Concentration inhibiting [14C]- Penicillin G binding to Staphylococcus aureus ATCC 29213 Penicillin binding protein 1, 87 kDa
T1 sequence (whole entry): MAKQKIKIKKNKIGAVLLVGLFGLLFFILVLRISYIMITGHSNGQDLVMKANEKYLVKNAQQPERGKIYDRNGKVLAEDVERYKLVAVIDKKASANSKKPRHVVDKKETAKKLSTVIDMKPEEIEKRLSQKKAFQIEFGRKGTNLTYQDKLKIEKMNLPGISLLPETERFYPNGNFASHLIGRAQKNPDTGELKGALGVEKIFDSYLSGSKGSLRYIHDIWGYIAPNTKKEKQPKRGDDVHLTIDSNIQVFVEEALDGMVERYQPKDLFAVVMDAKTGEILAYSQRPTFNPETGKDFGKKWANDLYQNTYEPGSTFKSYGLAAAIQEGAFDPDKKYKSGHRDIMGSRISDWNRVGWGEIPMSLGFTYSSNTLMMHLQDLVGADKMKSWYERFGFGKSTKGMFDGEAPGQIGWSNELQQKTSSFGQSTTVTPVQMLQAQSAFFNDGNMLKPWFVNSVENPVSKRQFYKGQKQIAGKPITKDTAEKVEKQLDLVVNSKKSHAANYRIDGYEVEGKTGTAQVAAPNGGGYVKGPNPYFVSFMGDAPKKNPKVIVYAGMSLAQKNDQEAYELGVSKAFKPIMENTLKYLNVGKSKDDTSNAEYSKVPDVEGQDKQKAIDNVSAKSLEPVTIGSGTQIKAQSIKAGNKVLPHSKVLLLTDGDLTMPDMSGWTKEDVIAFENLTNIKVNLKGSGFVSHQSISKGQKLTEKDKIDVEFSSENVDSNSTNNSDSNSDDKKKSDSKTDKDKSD

[3] = target: Penicillin-binding protein 4 (Staphylococcus aureus) (UniProt P72355); test: Concentration inhibiting [14C]- Penicillin G binding to Staphylococcus aureus ATCC 29213 Penicillin binding protein 4 41 kDa
[4] = test system: Escherichia coli; test: Minimum inhibitory concentration of the Penicillin G binding to Escherichia coli UB1005 PBPs.
[5] = test system: Escherichia coli; test: Effect on replication DNA biosynthesis in Escherichia coli H560 (permeabilised cells).; format: functional, organism-based
Procedure, shortened: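 Toluene-permeabilized E. coli H560 cells were used. Replicative DNA synthesis was measured as ATP-dependent [3H]thymidine incorporation into trichloroacetic acid-insoluble material. IC50 is the concentration giving 50% inhibition.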

[6] = test system: Hathewaya histolytica; test: In vitro antibacterial activity against Clostridium histolyticum 503-86; format: functional
[7] = test system: Citrobacter freundii; test: In vitro antibacterial activity against Citrobacter freundii BS-16 (constitutive beta-lactamase producer); format: functional
Procedure, shortened: (§1)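 MIC was determined by agar dilution on Mueller-Hinton agar. Serial 2-fold aqueous dilutions were diluted 10-fold in agar to give final concentrations of 128 to 0.0156 μg/mL. Plates were inoculated by Steers replicator with overnight broth cultures diluted 100-fold.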

[8] = test system: Enterobacter cloacae; test: In vitro antibacterial activity against Enterobacter cloacae P99 (constitutive beta-lactamase producer); format: functional
[9] = test system: Klebsiella pneumoniae; test: In vitro antibacterial activity against Klebsiella pneumoniae A; format: functional; procedure, shortened: as §1
[10] = test system: Staphylococcus aureus; test: Minimum inhibitory concentration to the compound inhibiting [14C]- Penicillin G binding to Staphylococcus aureus ATCC 29213 Penicillin binding protein
[11] = target: T2, Penicillin-binding protein 2b (Staphylococcus aureus) (UniProt Q9XDB3); test: Concentration inhibiting [14C]- Penicillin G binding to Staphylococcus aureus ATCC 29213 Penicillin binding protein 3, 75 kDa
T2 sequence (whole entry): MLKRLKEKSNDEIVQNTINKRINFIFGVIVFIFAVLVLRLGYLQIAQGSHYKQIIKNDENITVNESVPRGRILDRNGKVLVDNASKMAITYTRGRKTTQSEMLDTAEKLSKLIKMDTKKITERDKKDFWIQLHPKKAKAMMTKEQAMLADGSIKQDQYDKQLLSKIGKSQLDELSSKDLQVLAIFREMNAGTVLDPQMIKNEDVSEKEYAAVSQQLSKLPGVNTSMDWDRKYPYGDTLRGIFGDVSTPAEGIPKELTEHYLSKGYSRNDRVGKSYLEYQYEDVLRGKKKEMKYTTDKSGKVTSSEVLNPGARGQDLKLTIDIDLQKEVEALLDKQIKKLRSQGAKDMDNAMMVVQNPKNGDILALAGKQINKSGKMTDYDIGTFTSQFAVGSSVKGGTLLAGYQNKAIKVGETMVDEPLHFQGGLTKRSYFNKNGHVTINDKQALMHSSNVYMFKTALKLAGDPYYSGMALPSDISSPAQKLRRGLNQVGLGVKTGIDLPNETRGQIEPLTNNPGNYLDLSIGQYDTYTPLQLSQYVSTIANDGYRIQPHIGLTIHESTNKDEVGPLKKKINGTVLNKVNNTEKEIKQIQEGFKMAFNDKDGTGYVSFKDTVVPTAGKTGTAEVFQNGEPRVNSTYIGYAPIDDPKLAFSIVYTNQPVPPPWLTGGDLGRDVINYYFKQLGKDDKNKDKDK

[12] = test system: Escherichia coli; test: Minimum inhibitory concentration inhibiting [14C]- Penicillin G binding to Escherichia coli UB1005 PBPs.
[13] = test system: Proteus vulgaris; test: In vitro antibacterial activity against Proteus vulgaris ATCC 6380 (constitutive beta-lactamase producer); format: functional
Procedure, shortened: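 Proteus MICs were determined by agar dilution on Mueller-Hinton agar containing 3% agar. Plates were replicator-inoculated with 100-fold-diluted overnight broth cultures.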

[14] = test system: Staphylococcus aureus; test: In vitro antibacterial activity against Staphylococcus aureus 753 (constitutive beta-lactamase producer); format: functional; procedure, shortened: as §1
[15] = test system: Serratia marcescens; test: In vitro antibacterial activity against Serratia marcescens SM (constitutive beta-lactamase producer); format: functional; procedure, shortened: as §1
[16] = Stability in pH 7.4 phosphate buffer at 37 degree C.; format: physicochemical
Procedure, shortened: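 Compounds were held in pH 7.4 phosphate buffer at 37 °C and monitored by reverse-phase HPLC on a PRP-1 column with UV detection at 275–286 nm. The mobile phase was 0.01 M tetradecyltrimethylammonium bromide in pH 8.2 phosphate/acetonitrile. Product-peak decline was followed to at least 50%, and half-life was taken from semilogarithmic plots.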

[17] = test system: Staphylococcus aureus; test: Minimum inhibitory concentration to the Penicillin G binding to Staphylococcus aureus ATCC 29213 PBPs
[18] = target: T1, Penicillin-binding protein 1 (Staphylococcus aureus (strain COL)); test: Concentration inhibiting [14C]- Penicillin G binding to Staphylococcus aureus ATCC 29213 Penicillin binding protein 1 87 kDa
[19] = test system: Penicillin-binding protein 3 FtsI (Escherichia coli K-12); test: Concentration inhibiting [14C]- Penicillin G binding to Escherichia coli UB1005 PBP3 (penicillin binding protein) 60 kDa

| SMILES | MIC [1] [µg/mL] | IC90 [2] [µg/mL] | IC90 [3] [µg/mL] | MIC [4] [µg/mL] | IC50 [5] [µg/mL] | MIC [6] [µg/mL] | MIC [7] [µg/mL] | MIC [8] [µg/mL] | MIC [9] [µg/mL] | MIC [10] [µg/mL] | IC90 [11] [µg/mL] | MIC [12] [µg/mL] | MIC [13] [µg/mL] | MIC [14] [µg/mL] | MIC [15] [µg/mL] | half-life [16] [h] | MIC [17] [µg/mL] | IC90 [18] [µg/mL] | IC90 [19] [µg/mL] |
| --- | --- | --- | --- | --- | --- | --- | --- | --- | --- | --- | --- | --- | --- | --- | --- | --- | --- | --- | --- |
| C[C@@H](O)[C@H]1C(=O)N2C(C(=O)[O-])=C(COC(=O)N3CCN(c4cc5c(cc4F)c(=O)c(C(=O)O)cn5C4CC4)CC3)S[C@H]12.[Na+] | 0.25 | 2 | 2 | 4 | 3 | – | – | – | – | – | – | – | – | – | – | – | – | – | – |
| C[C@@H](O)[C@H]1C(=O)N2C(C(=O)[O-])=C(CO)S[C@H]12.[Na+] | – | 30 | – | – | – | < 0.125 | 4 | 8 | 4 | 0.25 | 10 | 4 | 8 | 1 | 8 | – | – | – | – |
| C[C@@H](O)[C@H]1C(=O)N2C(C(=O)[O-])=C(COC(=O)c3cn(CCF)c4c(F)c(N5CCN(C)CC5)c(F)cc4c3=O)S[C@H]12.[Na+] | 0.5 | – | – | – | 4.7 | – | – | – | – | – | 0.5 | – | – | – | – | 52 | 0.125 | 0.5 | 30 |
